MsrA inhibitor – bovine MsrA inhibition; purified bovine MsrA, absorbance read-out; inhibition, % at 15.5 µM; 360,000 compounds, 0.75% hits; in the data active = inhibition above about 4.5%;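 note: 0% = vehicle wells with enzyme and 100% = reference inhibitor wells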
TbMetRS inhib – blocks T. brucei methionyl-tRNA synthetase activity | purified T. brucei MetRS, ATP depletion, Kinase-Glo luminescence | inhibition, % at 11.9 µM | 360,000 compounds, 0.4% hits | AID 624268;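 active = inhibition above a per-plate cutoff of the control wells' mean inhibition plus 3 SD, cut at about 5.5% in these data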;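 note: 0% = DMSO wells median and 100% = median of wells with control inhibitor compound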
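technique = Kinase-Glo luminescence, ATP depletion format | system = purified MetRS (methionyl-tRNA synthetase) enzyme from Trypanosoma brucei | timing = 15 min preincubation, 2 h reaction, all 25 °C | evaluation = percent inhibition versus plate control medians | dosing = single dose, 11.9 µM final nominal, 0.9% final DMSO | also added = substrates ATP, L-methionine and bulk Escherichia coli tRNA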
AI-2 QS mod – modulates the Vibrio harveyi AI-2 quorum sensing system; Vibrio harveyi JMH597 AI-2 luminescence/OD600 ratio, 9 h; active compounds read low; strain lacks LuxN and CqsS sensors; 0 = neutral-control median; activity change, % at 7.5 µM; 300,000 compounds, 0.4% hits; AID 2094; in the data active = activity change below about -75%, passing the limit was not always enough;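 note: luminescence divided by OD600 gain over 9 h not by final OD600 alone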
AHR act – activators of human aryl hydrocarbon receptor; P35869; AHR-responsive luciferase reporter cells, luminescence; activation, % at 5 µM; 320,000 compounds, 2.5% hits; AID 2796; in the data active = activation above about 47%;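 note: 0% = vehicle wells and 100% = reference agonist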
HTR2A ag – mouse HTR2A agonism via beta-arrestin recruitment | P35363 | CHO-K1 mHTR2A beta-arrestin complementation, luminescence; percent of 30 µM serotonin response | activation, % at 7.6 µM | 360,000 compounds, 0.66% hits | AID 624169;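 active = activation above a run cutoff, the mean activation of all tested compounds plus 3 SD, cut at about 14% in these data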;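 note: 0% = plate median of compound wells and 100% = 30 µM serotonin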
Target sequence (P35363 whole entry, looked up): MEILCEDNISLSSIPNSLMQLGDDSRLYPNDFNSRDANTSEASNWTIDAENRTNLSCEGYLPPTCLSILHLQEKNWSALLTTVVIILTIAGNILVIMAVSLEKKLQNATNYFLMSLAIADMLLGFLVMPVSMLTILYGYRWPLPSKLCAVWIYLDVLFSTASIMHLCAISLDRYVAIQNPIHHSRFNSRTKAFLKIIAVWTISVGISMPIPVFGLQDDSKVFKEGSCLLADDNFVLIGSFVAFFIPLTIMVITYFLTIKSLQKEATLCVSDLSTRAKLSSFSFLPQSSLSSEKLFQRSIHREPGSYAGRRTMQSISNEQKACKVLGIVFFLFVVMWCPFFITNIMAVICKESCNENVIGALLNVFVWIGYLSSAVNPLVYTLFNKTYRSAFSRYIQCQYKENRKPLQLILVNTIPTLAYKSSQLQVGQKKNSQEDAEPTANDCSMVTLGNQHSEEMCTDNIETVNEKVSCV
bovine MsrA act – activators of bovine methionine sulfoxide reductase A; purified bovine MsrA, absorbance read-out; activation, % at 10.6 µM; 360,000 compounds, 0.3% hits; in the data active = activation above about 7.5%;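 note: 0% = vehicle and 100% = reference activator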
Active calls of the source: *; / = no result shown. In the library only some 4.4% were active in any assay of this set; here they are far more common.

SMILES	MsrA inhibitor	TbMetRS inhib	AI-2 QS mod	AHR act	HTR2A ag	bovine MsrA act
C/C(=N\NC(=O)CCC(=O)N/N=C(\C)c1ccc(C)o1)c1ccc(C)o1	-1.5	-0.1	1.3	74.2*	-1.0	0.5
CC(C)(C)C1CCC(=NNC(=O)c2ccccc2-n2cccc2)CC1 (centres undefined)	-0.9	-0.6	29.6	70.5*	-5.4	2.2
N/C(=N\OC(=O)c1cccc(Cl)c1)c1cccnc1	0.7	0.0	12.2	75.4*	-3.3	1.1
Cc1cc(C)n(CC(O)COc2ccc(Cl)cc2Cl)n1 (centres undefined)	0.3	1.8	/	-3.0	0.2	-2.5
CCOC(=O)c1cc(S(=O)(=O)N(C)Cc2ccccc2)cn1C	-0.7	0.1	17.0	0.7	1.1	-2.0
O=C(COc1ccccc1)c1cn(CC(=O)N2CCCC2)c2ccccc12	0.0	-1.1	-23.0	5.3	1.7	-6.8
CCOC(=O)c1cc(C)n(CCc2ccccc2)c1C	0.3	-1.3	2.1	-4.0	-2.7	-11.4
COCc1cc(C)nc(OCC(=O)N/N=C/c2ccc(OC)c(OC)c2)c1C#N	0.8	-0.7	15.7	63.1*	12.1	-3.5
CS(=O)(=O)c1ccc(-c2cccc(NC(=O)c3ccc4c(c3)OCO4)c2)nn1	-2.2	-0.2	/	/	5.2	-1.0
Cn1c(-c2ccccc2)c(Sc2ccccc2)c2cc(-c3ccc4cc[nH]c4c3)ccc21	1.8	-0.1	/	/	-3.9	-2.0
O=C(Nc1ccccc1)Nc1sccc1-c1nc2ccccc2s1	0.4	0.7	32.4	71.9*	-2.7	-4.6
COCCN=c1scc(-c2cc(OC)c(OC)c(OC)c2)n1/N=C/c1c(C)[nH]c2ccccc12	4.5	0.7	-0.5	55.9*	-3.1	-4.1
C[C@@H]1CN([C@H](C)CO)C(=O)c2cc(Br)cnc2O[C@H]1CN(C)Cc1ccccc1F	0.7	/	/	/	/	/
Cc1cc(C(=O)Cn2cncn2)c(C)n1CCc1ccc(F)cc1	-0.5	-0.3	23.0	59.7*	1.8	-4.8
Fc1cccc2sc(Nc3nc4cc5c(cc4s3)OCCO5)nc12	-1.1	0.0	5.2	60.3*	2.4	-2.4
COc1cccc(-c2noc(-c3ccoc3C)n2)c1	-0.8	-0.5	14.4	69.3*	2.7	-2.1
Cc1ccsc1-c1ccnc(-n2cccc2)n1	1.0	-0.7	15.8	67.0*	1.8	-6.4
O=C(CC1Nc2ccccc2NC1=O)NCCCN1CCCCCC1 (centres undefined)	1.4	-0.2	-0.5	2.4	3.9	-0.6
Cc1cc(C)c2ccc3c(C)c(C)nc3c2[nH]1	0.5	-1.2	-22.5	68.3*	3.5	-7.0
Cc1nc(N2CCN(c3ccccc3F)CC2)[nH]c(=O)c1C	0.1	-0.6	28.7	/	-5.7	-2.0
Cc1nn(CCC#N)c(NC(=O)c2ccc(Cl)cc2Cl)c1P(=O)(Nc1ccc([N+](=O)[O-])cc1)N1CCOCC1 (centres undefined)	4.7*	-0.8	23.4	-2.3	-2.0	-9.4
Cc1oncc1C(=O)Nc1ccc(C(F)(F)F)cc1	-1.3	-0.4	24.1	67.4*	2.5	-2.4
O=C(NN=C1CCCCC1)c1ccccc1-n1cccc1	-0.6	0.1	6.1	48.5*	6.0	4.3
CO/N=C/c1ccc(N2CCN(C(=O)c3ccc(C)cc3)CC2)c([N+](=O)[O-])c1	1.2	16.5*	10.5	-0.2	-0.9	-2.9
CCCCc1c(-c2ccccc2OC)ncn1Cc1ccc(C(C)(C)C)cc1	1.2	/	/	/	/	/
SMILES	MsrA inhibitor	TbMetRS inhib	AI-2 QS mod	AHR act	HTR2A ag	bovine MsrA act
CCCOc1c(Cl)cc(C(=O)NC)cc1OC	-0.7	-1.1	15.7	28.9	3.7	-8.1
Cc1ccc(C2=NN=C(NC(=O)CSc3nnc4c5ccccc5n(C)c4n3)SC2)cc1	/	0.0	17.7	77.1*	3.6	-2.0
CCCCN1CCC(=O)C(C(=O)OCC)=C1C(=O)OCC	2.0	0.1	/	/	-5.4	-2.1
O=C(CCc1ccccc1)Nc1ccc(S(=O)(=O)N2CCCC2)cc1	0.5	0.7	-89.3*	3.9	-1.0	0.2
Oc1ccccc1-c1cc(-c2ccc(F)cc2)n[nH]1	1.0	-0.1	14.0	74.3*	-5.2	-1.3
c1ccc(N2CC3CCc4ccccc4C3=N2)cc1 (centres undefined)	-0.1	-0.1	11.0	56.5*	-1.6	-3.3
CC(C)c1ccc(NS(=O)(=O)c2ccc3c(c2)oc(=O)n3C)cc1	-0.9	0.2	-94.3*	0.6	10.3	-1.9
CN(C)c1ccc(NC(=O)c2sc(SCC(=O)Nc3ccc(Br)cc3)nc2N)cc1	0.6	0.2	26.4	2.8	-3.9	-4.6
O=c1c2oc3ccccc3c2[nH]c(=S)n1-c1ccc(F)cc1	-0.2	-1.4	9.3	57.2*	2.0	-7.9
O=C(/C=C/c1ccco1)NC(=S)Nc1ccccc1N1CCCC1	1.6	-0.9	23.0	65.1*	-1.0	-12.5
OC(c1ccccc1)C1(c2ccccc2)CCN(Cc2ccccc2)CC1 (centres undefined)	0.1	/	/	/	/	/
O=S(=O)(NC(CO)Cc1ccccc1)c1ccc(Br)cc1F (centres undefined)	-0.7	0.5	/	/	-3.6	-4.1
CC(=O)c1ccc(Nc2nc(C(C)N)cs2)cc1 (centres undefined)	4.6*	-0.2	/	/	1.0	-5.7
CCN1CCN(Cc2ccc(NC(=O)c3ccc(C)c(NC(=O)C4=NN(c5ccccc5)C(=O)C4)c3)cc2C(F)(F)F)CC1	0.9	-1.2	14.9	-0.7	-3.3	-4.3
Cc1cc(NCCCn2ccnc2)n2nc(C)c(-c3ccccc3)c2n1	1.7	-0.7	4.2	112.1*	-0.4	-1.4
O=C(Nc1ccc(Cl)cc1)c1csc(-c2ccncc2)n1	-0.5	-0.1	14.2	54.4*	-6.1	-2.3
COc1ccccc1CCn1cnc(-c2ccc(Cl)cc2)c1CC(C)C	0.8	/	/	/	/	/
O=C(Cc1cccc(NC(=O)C2CCCN(C(=O)C3CCCC3)C2)c1)Nc1ccc(C(=O)N2CCOCC2)cc1 (centres undefined)	-1.6	-1.3	/	/	-2.0	-3.2
Cc1ccc2nc(/C(C#N)=C\c3cc(C)n(-c4cccc([N+](=O)[O-])c4)c3C)[nH]c2c1	1.9	-0.1	4.9	58.5*	-2.6	-4.9
CC(=O)Nc1ccc(S(=O)(=O)NCCC(=O)OC(C)C(=O)NC2(C#N)CCCCC2)cc1 (centres undefined)	-0.9	-0.5	/	1.2	3.9	-9.3
Cc1cc(C)nc(SCC(=O)Nc2ccc(N3CCOCC3)c(Cl)c2)n1	1.1	-0.1	/	1.0	1.1	-6.8
Cc1cc[n+](-c2[nH]c(=O)sc2/C=N/N=C(\[O-])c2ccncc2)cc1C	3.9	-0.7	56.6	10.1	4.7	-8.9
CCCn1c(=O)c(-c2nc3ccccc3[nH]2)c(O)c2ccccc21	1.6	-0.6	6.6	16.1	-0.3	-9.1
Cc1cccc(NC(=S)Nc2ccccn2)c1	-1.0	-0.6	-8.7	58.1*	-1.8	-2.8

Assay outcomes from PubChem.
